From ChEMBL document CHEMBL1828530, “Quinonoid and phenazine compounds: synthesis and evaluation against H37Rv, rifampicin and isoniazid-resistance strains of Mycobacterium tuberculosis” (Eur J Med Chem, 2011)
Converted amounts (≈) assume the structure as drawn.

How the values were obtained:
PBMC = experiment: Cytotoxicity against human PBMC after 72 hrs by Alamar blue assay; type: cell-based
Summary of the method: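 Human peripheral blood mononuclear cells; compounds (0.048–25) in DMSO (0.1%) added 24 h after plating, then 72 h exposure. Alamar Blue absorbance read at 570 and 595 nm, medium-alone blank subtracted at each wavelength; effect expressed as percentage of control absorbance; IC50 derived.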

[1] = tested on: Mycobacterium tuberculosis; experiment: Antitubercular activity against Mycobacterium tuberculosis H37Rv after 9 days by resazurin reduction assay; type: functional; details: 216 h

Compound | IC50 (PBMC) | MIC [1]
CC(C)CC1=C(OC2(CC(C)C)C(=O)C3=C(CCCC3)c3nc4ccccc4nc32)C(=O)C2=C(CCCC2)C1=O (centres undefined) | > 46.4 µM | 92.8 µM (≈ 50 µg/mL)
CCCC1=C(OC2(CCC)C(=O)C3=C(CCCC3)c3nc4ccccc4nc32)C(=O)C2=C(CCCC2)C1=O (centres undefined) | > 49 µM | > 196 µM
CCCC1=C(OC2(CCC)C(=O)c3ccccc3-c3nc4ccccc4nc32)C(=O)c2ccccc2C1=O (centres undefined) | > 49.7 µM | > 199 µM
CC(C)Cc1c2[nH]c3ccccc3nc-2c2ccccc2c1=O | > 82.7 µM | > 331 µM
CC(C)=Cc1c2[nH]c3ccccc3nc-2c2ccccc2c1=O | 62 µM | 83.3 µM (≈ 25 µg/mL)
CCCc1c2[nH]c3ccccc3nc-2c2c(c1=O)CCCC2 | > 85.5 µM | –
C=CCc1c2[nH]c3ccccc3nc-2c2ccccc2c1=O | 64.3 µM | 87.4 µM (≈ 25 µg/mL)
CC(C)CC1=C(O)C(=O)c2ccccc2C1=O | 93.5 µM | 217 µM (≈ 50.1 µg/mL)
C=CCC1=C(OC2(CC=C)C(=O)c3ccccc3-c3nc4ccccc4nc32)C(=O)c2ccccc2C1=O (centres undefined) | > 50.1 µM | > 201 µM
CCCC1=C(O)C(=O)c2ccccc2C1=O | 97.8 µM | 462 µM (≈ 100 µg/mL)
CC(C)=CCC1=C(OC2(CC=C(C)C)C(=O)c3ccccc3-c3nc4ccccc4nc32)C(=O)c2ccccc2C1=O (centres undefined) | > 45.1 µM | > 180 µM
CC(C)CC1=C(OC2(CC(C)C)C(=O)c3ccccc3-c3nc4ccccc4nc32)C(=O)c2ccccc2C1=O (centres undefined) | > 47.1 µM | > 188 µM
CC(C)CCC1=C(O)C(=O)C2=C(CCCC2)C1=O | 81.3 µM | 101 µM (≈ 25 µg/mL)
CC(C)=CCC1=C(O)C(=O)c2ccccc2C1=O [LAPACHOL] | > 103 µM | 207 µM (≈ 50.1 µg/mL)
CC(C)CCC1=C(O)C(=O)c2ccccc2C1=O | > 102 µM | 205 µM (≈ 50.1 µg/mL)
CO[C@H]1/C=C/O[C@@]2(C)Oc3c(C)c(O)c4c(O)c(c(/C=N/N5CCN(C)CC5)c(O)c4c3C2=O)NC(=O)/C(C)=C\C=C\[C@H](C)[C@H](O)[C@@H](C)[C@@H](O)[C@@H](C)[C@H](OC(C)=O)[C@@H]1C [RIFAMPIN] | – | 0.12 µM (≈ 0.0988 µg/mL)
CC(C)Cc1c2[nH]c3ccccc3nc-2c2c(c1=O)CCCC2 | > 81.6 µM | > 327 µM
CC(C)=CC1=C(O)C(=O)c2ccccc2C1=O | > 110 µM | 219 µM (≈ 50.1 µg/mL)
NNC(=O)c1ccncc1 [ISONIAZID] | – | 0.145 µM (≈ 0.0199 µg/mL)
CCCC1=C(O)C(=O)C2=C(CCCC2)C1=O | 89.1 µM | 227 µM (≈ 50 µg/mL)
CC(C)CCC1=C(OC2(CCC(C)C)C(=O)C3=C(CCCC3)c3nc4ccccc4nc32)C(=O)C2=C(CCCC2)C1=O (centres undefined) | > 44.9 µM | 176 µM (≈ 100 µg/mL)
C=CCC1=C(O)C(=O)c2ccccc2C1=O | > 117 µM | 467 µM (≈ 100 µg/mL)
CC(C)CCc1c2[nH]c3ccccc3nc-2c2c(c1=O)CCCC2 | > 78 µM | 9.75 µM (≈ 3.12 µg/mL)
CC(C)CCC1=C(OC2(CCC(C)C)C(=O)c3ccccc3-c3nc4ccccc4nc32)C(=O)c2ccccc2C1=O (centres undefined) | > 44.7 µM | > 179 µM
CC(C)CCc1c2[nH]c3ccccc3nc-2c2ccccc2c1=O | 45.1 µM | 19.8 µM (≈ 6.26 µg/mL)
CC(C)CC1=C(O)C(=O)C2=C(CCCC2)C1=O | 64.2 µM | 107 µM (≈ 25 µg/mL)
